From ChEMBL document CHEMBL1833955, “Optimization of (arylpiperazinylbutyl)oxindoles exhibiting selective 5-HT₇ receptor antagonist activity” (J Med Chem, 2011)

Columns and labels:
[1] = target: Adrenergic receptor alpha-1 (Rattus norvegicus) (UniProt P15823+P23944+P43140); assay: Displacement of [3H]prazosin from alpha1-adrenergic receptor in rat frontal cortex membrane at 10^-7 M after 45 mins by scintillation spectrometry; format: cell membranes
Method in brief: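 Rat frontal cortex membranes (tissue frozen on dry ice, homogenized in 50 mM Tris-HCl pH 7.7, washed by repeated 40 000 g spins at 4 °C) incubated with 0.6 nM [3H]prazosin, 45 min at 25 °C, triplicates; nonspecific binding with 10 μM prazosin. Filtration over GF/B filters presoaked in 0.05% polyethylenimine, scintillation counting; single test concentration 10^-7 M.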

[2] = target: 5-hydroxytryptamine receptor 7 (Homo sapiens, UniProt P34969); assay: Displacement of [3H]CT from human 5-HT7 receptor expressed in CHO cells by scintillation spectrometry; format: cell-based
5-hydroxytryptamine receptor 7, sequence (P34969 whole entry): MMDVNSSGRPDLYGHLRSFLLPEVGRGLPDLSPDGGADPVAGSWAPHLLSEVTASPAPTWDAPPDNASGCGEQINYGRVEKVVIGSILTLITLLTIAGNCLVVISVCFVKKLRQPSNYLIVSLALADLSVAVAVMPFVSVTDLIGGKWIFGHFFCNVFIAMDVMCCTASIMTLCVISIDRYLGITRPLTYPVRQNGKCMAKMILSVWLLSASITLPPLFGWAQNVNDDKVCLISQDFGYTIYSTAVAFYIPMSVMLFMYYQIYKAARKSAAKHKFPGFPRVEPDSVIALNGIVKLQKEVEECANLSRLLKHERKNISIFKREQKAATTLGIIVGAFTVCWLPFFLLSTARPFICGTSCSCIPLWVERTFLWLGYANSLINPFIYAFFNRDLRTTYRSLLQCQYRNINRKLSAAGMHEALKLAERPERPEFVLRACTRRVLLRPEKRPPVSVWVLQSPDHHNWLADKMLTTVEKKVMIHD
Method in brief: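 Cloned human 5-HT7 receptor from CHO cells, run under the supplier's recommended conditions with [3H]CT. Nonspecific binding with 25 μM clozapine. Ended by GF/C filtration, then scintillation counting. Ki taken from two nine-concentration displacement curves run in triplicate, single-site fit.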

[3] = target: T1, 5-hydroxytryptamine receptor 1A (Rattus norvegicus, UniProt P19327); assay: Displacement of [3H]8-OH-DPAT from 5-HT1A receptor in rat frontal cortex membrane after 45 mins by scintillation counting; format: cell membranes
T1 sequence (P19327 whole entry): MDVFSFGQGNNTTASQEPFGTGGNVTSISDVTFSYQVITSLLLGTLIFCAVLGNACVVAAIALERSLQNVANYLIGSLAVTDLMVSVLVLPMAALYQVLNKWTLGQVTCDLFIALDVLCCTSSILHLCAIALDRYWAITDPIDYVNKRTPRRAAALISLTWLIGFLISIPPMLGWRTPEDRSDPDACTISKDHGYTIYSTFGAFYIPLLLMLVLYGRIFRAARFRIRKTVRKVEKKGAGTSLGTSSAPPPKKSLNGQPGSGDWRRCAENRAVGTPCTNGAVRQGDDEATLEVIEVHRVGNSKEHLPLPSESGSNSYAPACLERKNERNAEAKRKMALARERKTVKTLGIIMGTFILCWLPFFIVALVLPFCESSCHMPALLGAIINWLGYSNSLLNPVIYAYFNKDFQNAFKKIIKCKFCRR
Method in brief: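 Membranes from adult rat frontal cortex, prepared in 50 mM Tris-HCl pH 7.7 with washes and a 37 °C preincubation. Incubation buffer: 6.66 mM CaCl2, 16.66 μM pargyline, 0.166% ascorbic acid. Ligand 1.5 nM [3H]8-OH-DPAT; 10 μM 5-HT defines nonspecific binding. 45 min at 25 °C, GF/B filtration, scintillation counting. Triplicates; Ki from two nine-point curves, single-site fit.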

[4] = target: T2, 5-hydroxytryptamine receptor 1A (Rattus norvegicus) (UniProt P19327); assay: Displacement of [3H]8-OH-DPAT from 5-HT1A receptor in rat frontal cortex membrane at 10^-7 M after 45 mins by scintillation counting; format: cell membranes
T2 sequence (whole entry): T1 sequence (P19327 whole entry)

Mus musculus [5] = assay: Anxiolytic activity in ip dosed NMRI mouse assessed as behavioral activity administered 30 mins prior to test measured up to 5 mins by light-dark test; format: functional; conditions: read-out: MED
Method in brief: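 Male NMRI mice, 25–33 g, housed in the dark, dosed ip 30 min before test. Each mouse placed in the centre of the lit side of an automated two-compartment chamber under a 2-lx light. Activity recorded for 5 min: time in each area, transitions, horizontal and vertical activity. Means ± SEM, one-way ANOVA with Duncan's test; MED reported.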

[6] = Selectivity ratio of Ki for 5-HT1A receptor in rat frontal cortex membrane to Ki for human 5-HT7 receptor; format: cell membranes
[7] = Selectivity ratio of Ki for alpha1-adrenergic receptor in rat frontal cortex membrane to Ki for human 5-HT7 receptor; format: cell membranes
Rattus norvegicus = assay: Anxiolytic activity in ip dosed Wistar rat assessed as number of punished licks administered 30 mins prior to test by conflict drinking Vogel test; format: functional; conditions: read-out: MED
Method in brief: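 Male Wistar rats, 160–180 g, water-deprived 48 h and fasted 24 h. Drug or vehicle given ip 30 min before testing, carried out in a quiet room at 23 °C between 07:30 and 13:00. Modified Vogel procedure. Mean ± SEM tolerated shocks per group, one-way ANOVA with Duncan's test; MED reported.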

[8] = target: T3, Adrenergic receptor alpha-1 (Rattus norvegicus, UniProt P15823+P23944+P43140); assay: Displacement of [3H]prazosin from alpha1-adrenergic receptor in rat frontal cortex membrane after 45 mins by scintillation spectrometry; format: cell membranes
T3 sequence (P15823 whole entry): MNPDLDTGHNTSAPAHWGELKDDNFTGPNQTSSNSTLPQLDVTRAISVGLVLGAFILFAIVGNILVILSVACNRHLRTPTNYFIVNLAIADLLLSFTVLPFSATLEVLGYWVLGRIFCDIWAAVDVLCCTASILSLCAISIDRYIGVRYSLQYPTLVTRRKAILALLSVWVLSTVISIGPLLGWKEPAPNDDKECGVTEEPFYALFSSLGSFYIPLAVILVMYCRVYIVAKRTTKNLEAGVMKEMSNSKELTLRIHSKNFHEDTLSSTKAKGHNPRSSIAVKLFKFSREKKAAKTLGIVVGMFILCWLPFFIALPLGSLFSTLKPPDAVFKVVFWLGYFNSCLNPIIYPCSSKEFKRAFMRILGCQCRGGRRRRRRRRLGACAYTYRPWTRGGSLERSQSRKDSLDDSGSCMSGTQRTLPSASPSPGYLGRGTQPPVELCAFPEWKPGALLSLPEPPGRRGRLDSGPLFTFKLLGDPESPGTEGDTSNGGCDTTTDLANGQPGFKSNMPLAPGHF
T3 sequence (P23944 whole entry): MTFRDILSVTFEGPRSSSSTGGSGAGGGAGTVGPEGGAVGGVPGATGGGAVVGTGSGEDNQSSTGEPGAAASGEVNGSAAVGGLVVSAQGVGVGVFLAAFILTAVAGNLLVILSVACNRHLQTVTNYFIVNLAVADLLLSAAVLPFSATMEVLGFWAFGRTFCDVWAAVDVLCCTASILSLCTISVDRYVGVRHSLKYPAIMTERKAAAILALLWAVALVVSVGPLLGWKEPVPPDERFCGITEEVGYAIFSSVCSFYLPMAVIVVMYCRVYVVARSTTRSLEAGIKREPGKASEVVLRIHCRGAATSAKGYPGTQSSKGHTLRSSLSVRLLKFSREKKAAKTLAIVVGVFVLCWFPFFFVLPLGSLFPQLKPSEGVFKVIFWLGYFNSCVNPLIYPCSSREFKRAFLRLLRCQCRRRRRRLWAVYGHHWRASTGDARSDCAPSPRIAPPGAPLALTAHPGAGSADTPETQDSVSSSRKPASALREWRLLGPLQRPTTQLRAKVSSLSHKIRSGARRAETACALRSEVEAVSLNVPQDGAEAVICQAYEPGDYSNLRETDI
T3 sequence (P43140 whole entry): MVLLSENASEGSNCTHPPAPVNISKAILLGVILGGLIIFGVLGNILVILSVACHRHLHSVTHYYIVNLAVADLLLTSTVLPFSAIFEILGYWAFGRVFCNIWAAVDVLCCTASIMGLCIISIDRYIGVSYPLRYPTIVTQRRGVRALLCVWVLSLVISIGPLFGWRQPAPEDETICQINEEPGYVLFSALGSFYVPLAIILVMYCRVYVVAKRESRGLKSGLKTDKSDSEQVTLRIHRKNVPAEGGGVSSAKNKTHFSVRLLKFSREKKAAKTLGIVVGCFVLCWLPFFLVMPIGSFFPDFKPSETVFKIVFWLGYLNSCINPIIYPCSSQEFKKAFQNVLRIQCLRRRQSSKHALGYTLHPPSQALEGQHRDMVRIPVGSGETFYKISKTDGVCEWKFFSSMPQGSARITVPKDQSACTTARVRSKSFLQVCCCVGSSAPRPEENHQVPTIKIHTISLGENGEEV
Method in brief: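 Rat frontal cortex tissue frozen on dry ice, homogenised in 50 mM Tris-HCl pH 7.7 and washed by centrifugation. [3H]prazosin at 0.6 nM; 10 μM prazosin defines nonspecific binding. 45 min at 25 °C, GF/B filtration, scintillation counting. Triplicates; Ki from two nine-concentration curves fitted to a single-site model.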

[9] = Metabolic stability in human liver microsomes after 60 mins by HPLC-MS/MS analysis; format: ADME, Microsome; conditions: read-out: Stability
Method in brief: (§1)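 Test compound at 100 nM final incubated with rat or human liver microsomes (0.33 mg/mL) at 37 °C for 0, 5, 15, 30 and 60 min. Buffer Tris-HCl pH 7.4 with Mg2+ and BSA. Reaction started with NADPH and stopped with ice-cold MeOH. Parent compound measured by HPLC-MS/MS, positive-ion MRM.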

[10] = Metabolic stability in rat liver microsomes after 60 mins by HPLC-MS/MS analysis; format: ADME, Microsome; conditions: read-out: Stability; method in brief: as §1
Mus musculus [11] = assay: Antidepressant activity in ip dosed NMRI mouse assessed as decrease in immobility time administered 30 mins prior to test measured last 4 mins of 6 mins testing period by forced swimming test; format: functional; conditions: read-out: MED
Method in brief: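 Mice given drug or vehicle ip 30 min before test. Each mouse placed in a 17.7 cm high, 12 cm diameter glass cylinder holding 25 °C water to 12.5 cm depth, four mice at a time. Immobility (floating, only movements keeping head above water) timed over the last 4 min of a 6 min session.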

[12] = Drug level in NMRI mouse brain at 10 mg/kg, ip after 30 mins by HPLC/MS/MS analysis; format: ADME, organism-based; design: dose 10 mg/kg, route intraperitoneal; conditions: read-out: Drug uptake
Method in brief: (§2)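 Male NMRI mice, 25–30 g, given four compounds together ip as a cassette suspension in 0.4% methyl cellulose (n = 3/dose). After 30 min, vena cava blood and brain collected. Brain homogenised in 4 volumes of water; samples extracted with acetonitrile–water 3:1 and analysed by gradient HPLC-MS/MS against spiked calibrators. Brain/plasma given as percentage.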

[13] = Drug level in NMRI mouse brain at 1 mg/kg, ip after 30 mins by HPLC/MS/MS analysis; format: ADME, organism-based; design: dose 1 mg/kg, route intraperitoneal; conditions: read-out: Drug uptake; method in brief: as §2
[14] = Plasma concentration in NMRI mouse at 3 mg/kg, ip after 30 mins by HPLC-MS/MS analysis; format: ADME, organism-based; design: dose 3 mg/kg, route intraperitoneal; method in brief: as §2
[15] = Plasma concentration in NMRI mouse at 10 mg/kg, ip after 30 mins by HPLC-MS/MS analysis; format: ADME, organism-based; design: dose 10 mg/kg, route intraperitoneal; method in brief: as §2
[16] = Drug level in NMRI mouse brain at 3 mg/kg, ip after 30 mins by HPLC/MS/MS analysis; format: ADME, organism-based; design: dose 3 mg/kg, route intraperitoneal; conditions: read-out: Drug uptake; method in brief: as §2
[17] = Plasma concentration in NMRI mouse at 1 mg/kg, ip after 30 mins by HPLC-MS/MS analysis; format: ADME, organism-based; design: dose 1 mg/kg, route intraperitoneal; method in brief: as §2

SMILES	inhibition [1]	Ki [2]	Ki [3]	inhibition [4]	minimal effective dose (Mus musculus [5])	Ratio Ki [6]	Ratio Ki [7]	minimal effective dose (Rattus norvegicus)	Ki [8]	remaining at 1 h [9]	remaining at 1 h [10]	minimal effective dose (Mus musculus [11])	concentration at 0.5 h [12]	concentration at 0.5 h [13]	concentration at 0.5 h [14]	concentration at 0.5 h [15]	concentration at 0.5 h [16]	concentration at 0.5 h [17]
O=C1Nc2ccc(F)cc2C1CCCCN1CC=C(c2cccc(C(F)(F)F)c2)CC1 (stereo not given)	11%	40 nM	55 nM															
CCC1(CCCCN2CCN(c3ccc(Cl)cc3)CC2)C(=O)Nc2c(Cl)cc(Cl)cc21 (stereo not given)		9.5 nM		5%	1 mg/kg	> 100	12	5 mg/kg	110 nM	53%	76%	> 30 mg/kg						
CCC1(CCCCN2CCN(c3ccc(Cl)cc3)CC2)C(=O)Nc2ccc(Cl)cc21 (stereo not given)		1.1 nM		0%		> 100	159		175 nM	23%	21%	> 10 mg/kg	27 nM	17 nM	14 nM	8 nM	23 nM	10 nM
CCC1(CCCCN2CCN(c3cccc(Cl)c3)CC2)C(=O)Nc2ccccc21 (stereo not given)		0.4 nM	46 nM		> 20 mg/kg	115	78	> 10 mg/kg	31 nM	31%	4%		824 nM	65 nM	168 nM	272 nM	613 nM	22 nM
CCC1(CCCCN2CCN(c3ccc(Cl)cc3)CC2)C(=O)Nc2c1cc(Cl)c(F)c2Cl (stereo not given)		96 nM		10%	> 10 mg/kg		4	> 20 mg/kg	380 nM	76%	72%	> 30 mg/kg						
CCC1(CCCCN2CCN(c3ccc(Cl)c(Cl)c3)CC2)C(=O)Nc2ccccc21 (stereo not given)		0.6 nM		11%		> 100	208		125 nM	29%	13%	> 10 mg/kg	1150 nM	43 nM	174 nM	861 nM	223 nM	31 nM
